OX1R antag-1: OX1R (human) antagonism; actives 1.8% (n = 330,000); AID 485270; O43613; OX1R-expressing cells, FRET antagonist read-out; inhibition, % at 6.6 µM; in the data active = inhibition mostly above about 38%, no sharp cut-off; inactive = mostly below about 40%;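 also: 0% = agonist challenge alone and 100% = reference antagonist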
Target sequence (O43613 whole entry, looked up): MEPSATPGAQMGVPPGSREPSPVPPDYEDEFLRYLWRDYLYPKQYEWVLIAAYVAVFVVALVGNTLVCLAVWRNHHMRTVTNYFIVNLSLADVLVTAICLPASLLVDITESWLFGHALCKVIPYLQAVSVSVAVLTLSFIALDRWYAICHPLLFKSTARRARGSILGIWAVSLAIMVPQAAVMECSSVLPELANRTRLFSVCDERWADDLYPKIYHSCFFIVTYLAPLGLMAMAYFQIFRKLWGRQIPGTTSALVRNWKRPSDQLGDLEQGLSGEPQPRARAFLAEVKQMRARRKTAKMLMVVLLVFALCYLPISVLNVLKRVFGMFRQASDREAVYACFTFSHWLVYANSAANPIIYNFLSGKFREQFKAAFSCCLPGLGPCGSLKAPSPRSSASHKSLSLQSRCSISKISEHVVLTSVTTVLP
GPR7 antag: blocks human GPR7 receptor signaling; P48145; GPR7-expressing cells, fluorescence antagonist assay; inhibition, % at 4.4 µM; actives 1.1% (n = 290,000); in the data active = inhibition above about 16%, passing the limit was not always enough;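 also: cells stimulated with the agonist NPW; 0% = agonist with vehicle and 100% = vehicle without agonist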
TAAR1 agonist: human TAAR1 agonism; CHO RD-HGA16 TAAR1, Fluo-8 calcium fluorescence; vehicle wells 0%, saturating PEA agonist 100%; activation, % at 3 µM; actives 0.99% (n = 360,000); AID 624467;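 active = activation above the mean activation of all test compounds in the run plus 3 SD, cut at about 38% in these data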
Target sequence (Q96RJ0 whole entry, looked up): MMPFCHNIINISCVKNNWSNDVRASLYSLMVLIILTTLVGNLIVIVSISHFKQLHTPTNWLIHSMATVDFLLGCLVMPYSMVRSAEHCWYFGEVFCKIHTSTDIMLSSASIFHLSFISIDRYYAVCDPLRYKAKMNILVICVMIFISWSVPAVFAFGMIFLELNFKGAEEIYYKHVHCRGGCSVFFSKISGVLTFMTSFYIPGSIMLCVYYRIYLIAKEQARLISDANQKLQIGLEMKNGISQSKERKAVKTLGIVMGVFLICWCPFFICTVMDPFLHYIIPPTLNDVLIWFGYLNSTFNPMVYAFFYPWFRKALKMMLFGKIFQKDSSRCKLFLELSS
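Test system: RD-HGA16 (CHO) cells co-expressing Gα16 and hTAAR1 / Benchmarks: DMSO vehicle as 0%, PEA at EC100 as 100% / Repeats: no replicates (n 1) / Measure: % activation from peak over basal fluorescence ratio, DMSO-to-PEA scaled / Timing: 17-24 h plating, Fluo-8 75 min 37 °C, 30 min RT / Technique: kinetic Fluo-8 calcium fluorescence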
OX1R antag-2: blocks the human orexin 1 receptor. O43613. CHO/OX1R cells, Fluo-8 calcium fluorescence, orexin A. inhibition, % at 5 µM. actives 0.43% (n = 330,000). AID 434989;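 active = inhibition above its plate's threshold, mean inhibition of all tested compounds on the plate plus 3 SD, cut at about 37% in these data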;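 also: 0% = orexin A challenge wells and 100% = SB-334867-A antagonist wells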
TAAR1 antag: human TAAR1 antagonism; CHO RD-HGA16 TAAR1, Fluo-8 calcium fluorescence, antagonist; inhibition, % at 3 µM; actives 1.5% (n = 360,000); AID 624466;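 active = inhibition above a per-plate cutoff, the mean inhibition of test compounds on that plate plus 3 SD, cut at about 49% in these data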;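 also: 0% = DMSO plus EC80 beta-PEA response and 100% = DMSO alone without agonist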
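Material: CHO RD-HGA16 cells bearing hTAAR1; compound dosing: one-point dosing, 3 µM nominal final; schedule: dye loading 75 min at 37 °C, then 30 min room temperature; measured by: calcium fluorescence with Fluo-8; control set: vehicle and agonist controls; replication: n of 1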
CHO parental Ca: signal in parental CHO cells, OX1R antagonist counter-screen | parental CHO-K1, ATP-induced calcium, Fluo-8 fluorescence | inhibition, % at 5.6 µM | actives 0.63% (n = 330,000);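 active = inhibition above that plate's mean sample inhibition plus 3 SD, cut at about 26% in these data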;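 also: 0% = ATP-challenged DMSO wells and 100% = DMSO wells without ATP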
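Material – parental CHO cells · Reagent – ATP stimulus · Compound – single nominal dose of 5.6 µM per compound · Detection – Fluo-8 fluorescence · Read-out basis – percent inhibition of calcium signal · Controls – ATP-challenged DMSO wells low, unchallenged DMSO wells high · Repeats – no replicates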
TAAR1 nonsel count: nonselective antagonist in TAAR1 antagonist counter-screen; actives 77% (n = 2,400); shares compounds with TAAR1 antag; inhibition, % at 3 µM; counterscreen cell line, calcium fluorescence, antagonist mode; in the data active = inhibition above about 22%;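 also: CHO-Ga16 host cells stimulated with ATP at an EC80 level; 0% = agonist EC80 plus vehicle and 100% = vehicle without agonist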
TAAR1 antag conf: confirmation of human TAAR1 antagonists; shares compounds with TAAR1 antag; TAAR1-expressing cells, fluorescence antagonist read-out; inhibition, % at 3 µM; actives 40% (n = 2,400); AID 651785; in the data active = inhibition above about 49%;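 also: CHO-Ga16 host cells challenged with agonist PEA near its EC80; 0% = agonist at EC80 plus vehicle and 100% = vehicle with no agonist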
Ga16 nonsel ag: nonselective Ga16 agonism, counter-screen | actives 18% (n = 2,400) | Ga16-expressing cells, calcium fluorescence, agonist counterscreen | activation, % at 3 µM | AID 651953 | shares compounds with TAAR1 antag; in the data active = activation above about 12%;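 also: 0% = vehicle wells and 100% = saturating stimulus response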
TAAR1 ag counter: activates human TAAR1 in antagonist counter-screen. shares compounds with TAAR1 antag. hTAAR1 cell line, fluorescence activation, agonist mode. activation, % at 3 µM. actives 2% (n = 2,400). AID 651955; in the data active = activation above about 37%;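 also: CHO cells stably expressing TAAR1 with calcium dye readout; 0% = DMSO vehicle and 100% = full agonist response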
Active calls of the source: *; . = not tested or not shown. Shown are actives, neighbours in structure and some others; about 4.6% of the full set was active somewhere.

SMILES	OX1R antag-1	GPR7 antag	TAAR1 agonist	OX1R antag-2	TAAR1 antag	CHO parental Ca	TAAR1 nonsel count	TAAR1 antag conf	Ga16 nonsel ag	TAAR1 ag counter
Cc1cc(-n2cnnn2)cc(C)c1S(=O)(=O)N(C)c1ccccc1	17.4	-3.0	2.0	-23.2	-0.5	-1.9	.	.	.	.
C=CC[C@H](CC(=O)N(CCO)Cc1ccccc1)C(=O)N[C@@H](COC(=O)[C@@H](CC=C)CC(=O)OC(C)(C)C)Cc1c[nH]c2ccccc12	0.7	.	22.3	15.1	68.3*	-6.3	32.4*	48.2	7.2	3.0
COc1cc(/C=C2/SC(=S)N(CCC(=O)Nc3cccnc3)C2=O)cc(OC)c1OC	.	.	11.3	.	59.5*	.	30.0*	51.0*	10.3	16.2
CC(C)OC(=O)c1nnn(-c2nonc2N)c1CN1CCc2ccccc2C1	.	2.2	15.6	.	-12.9	.	.	.	.	.
O=C(c1cc(-c2ccccc2Cl)nc2ccc(Br)cc12)N1CCN(c2ccccn2)CC1	10.6	-6.1	5.5	-21.9	59.1*	-21.4	30.3*	46.8	9.4	21.1
CC1=C(C)CS(=O)N(c2ccc(S(N)(=O)=O)cc2)C1 (stereo not drawn)	18.5	0.8	34.4	4.5	4.6	-8.3	.	.	.	.
CC1(OC(=O)c2ccc(Cl)nc2)C(=O)C=C2C=C(c3ccc(C#N)cc3)OC=C2C1=O (stereo not drawn)	35.2	.	.	-14.5	.	-3.9	.	.	.	.
CCn1cnc2sc(C(=O)N(Cc3ccc(N(C)C)cc3)Cc3ccco3)c(C)c2c1=O	23.5	-8.9	24.4	-12.5	54.0*	-20.8	22.6*	38.0	7.1	13.6
CCN(c1ccccc1)S(=O)(=O)c1ccc(NC(=S)NC(=O)c2ccc(Br)o2)cc1	12.8	-1.5	8.4	-22.3	64.2*	-0.4	33.0*	39.7	7.6	-0.5
CC(=O)NNc1ncnc2ccccc12	6.1	6.7	4.5	-11.5	1.1	0.4	.	.	.	.
CC(C)(C)N(Cc1ccccc1)C(=O)COC(=O)CSc1ccc([N+](=O)[O-])cc1	23.1	.	6.0	-23.8	66.8*	-18.5	30.7*	27.2	6.5	4.8
Cc1sc2ncnc(N3CCC(C(=O)Nc4cc(S(C)(=O)=O)ccc4Cl)CC3)c2c1C	20.1	.	14.0	-19.5	60.8*	-16.5	26.4*	38.4	8.1	4.0
CCCOc1ccccc1OCC(=O)Nc1ccc(S(=O)(=O)N2CCCC2)cc1	5.3	.	4.2	-22.7	64.7*	-20.7	19.7	41.8	7.4	13.2
COc1ccc(-c2cc(NC(=O)Cc3c[nH]c4ccccc34)ccc2Nc2cccnc2)c(OC)c1	.	.	8.9	.	64.3*	.	31.8*	52.2*	5.9	6.2
O=c1[nH]nc(Cc2ccc(Cl)cc2)c2ccccc12	22.0	1.1	20.8	-24.2	10.7	-9.0	.	.	.	.
CCOCCCn1c(SCc2nc3ccccc3s2)nc2ccccc2c1=O	-0.5	2.2	11.7	-38.4	49.0*	-34.7	18.9	38.2	6.3	23.3
OC[C@@H]1CN(Cc2ccccc2)C[C@H](n2ccc3c(N4CCCC4)ncnc32)O1	.	.	0.3	.	-8.7	.	.	.	.	.
O=c1n(Cc2ccc(Cl)cc2)c2sc3c(c2c2ncnn12)CCCC3	9.0	-5.5	7.2	-34.4	66.3*	-29.5	19.7	35.5	8.8	16.2
Cc1ccc2cc(C3CC(c4cccs4)=NN3S(C)(=O)=O)c(Cl)nc2c1 (stereo not drawn)	21.9	-4.6	3.8	-20.0	-11.4	-17.7	.	.	.	.
COC(=O)[C@H](Cc1ccccc1)N1Cc2ccccc2Oc2cc(Br)ccc2S1(=O)=O	.	.	-1.1	.	28.5	.	.	.	.	.
COc1ccc(OCC(=O)Nc2cc(S(=O)(=O)N3CCCCC3)ccc2OC)cc1	17.2	.	-0.9	-21.3	-34.9	2.5	.	.	.	.
COc1cc(C(=O)N/N=C/c2ccc(OC(=O)c3cccc(C)c3)cc2)ccc1O	.	-17.2	15.2	.	79.5*	.	39.5*	62.5*	12.6*	30.0
COc1ccc(-c2noc(CCC(=O)N3CCN(c4ccccc4C(F)(F)F)CC3)n2)cc1	10.1	.	5.4	-2.0	64.8*	-14.8	28.1*	47.6	10.8	14.9
Cc1noc(C)c1C(=O)Nc1nc(-c2ccc([N+](=O)[O-])cc2)cs1	17.5	-15.0	7.6	-11.9	57.2*	3.7	36.9*	46.7	10.2	5.6
Cc1ccc(NC(=O)COc2cccc(C)c2C)cc1S(=O)(=O)N1CCCCCC1	19.1	.	-0.7	-11.9	24.5	2.6	.	.	.	.
SMILES	OX1R antag-1	GPR7 antag	TAAR1 agonist	OX1R antag-2	TAAR1 antag	CHO parental Ca	TAAR1 nonsel count	TAAR1 antag conf	Ga16 nonsel ag	TAAR1 ag counter
Cc1cccc(OCC(=O)Nc2cccc(-c3nnc(-c4ccccc4)o3)c2)c1C	14.8	-11.5	7.5	-29.8	68.7*	-7.8	32.1*	60.5*	7.1	3.0
COCOCCn1cc(CN2CCS(=O)(=O)N(Cc3ccc(-c4ccc(Cl)nc4)cc3)C(C(C)C)C2=O)nn1 (stereo not drawn)	.	.	3.5	.	-19.2	.	.	.	.	.
COc1ccc(OCc2nn3c(Cn4cnc5ccccc54)nnc3s2)cc1	8.1	-7.9	11.5	4.4	6.9	-9.1	.	.	.	.
O=C(N/N=C\c1ccc(COc2ccc([N+](=O)[O-])cc2)o1)c1cccc(Cl)c1	49.8	6.6	15.6	1.3	55.8*	7.5	25.5*	41.8	4.0	5.1
CCCCn1nnnc1C(c1ccccc1)N1CCc2ccccc2C1 (stereo not drawn)	.	.	-1.8	.	10.7	.	.	.	.	.
Cc1sc2ncnc(N3CCC(C(=O)N(C)CC(=O)Nc4ccccc4Cl)CC3)c2c1C	14.5	13.1	11.3	-13.5	64.1*	-16.8	24.6*	41.2	8.7	4.9
O=C(Nc1ccc(N2CCN(C(=O)c3ccccc3)CC2)cc1)c1cc2ccccc2o1	24.3	-12.0	14.8	14.8	77.0*	-1.8	44.0*	62.0*	9.8	14.1
CCCN(CC(=O)Nc1ccccc1OC)C(=O)c1cc(-c2ccccc2)nn1-c1ccccc1	14.6	.	-0.9	7.2	33.5	15.8	.	.	.	.
Cc1ccccc1C(=O)Oc1ccc(Sc2ccc(O)cc2)cc1	24.4	-17.4	9.8	3.7	60.7*	-17.2	18.4	14.6	-0.9	0.0

Screening results deposited in PubChem BioAssay by The Scripps Research Institute Molecular Screening Center.
